Assay results from different studies.
Protocols differ between the studies behind these lines.
Target: Serine/threonine-protein kinase MARK1 (MARK1, Homo sapiens, UniProt Q9P0L2)
Observed: enzyme activity
Action: inhibitor

Structure (SMILES)	assay	conditions	remaining activity [%]
NS(=O)(=O)c1ccc(CNc2ccnc(Nc3cccc(NC(=O)N4CCCC4)c3)n2)cc1	radiometric	1 µM	104
CCCOc1ccc(OC)c(F)c1C(=O)c1ccc(C(=O)N[C@@H]2CNC[C@H]2NC(=O)c2ccc3[nH]ncc3c2)cc1		10 µM	21
Cc1ccc(C(=O)Nc2ccc(CN3CCN(C)CC3)c(C(F)(F)F)c2)cc1C#Cc1cnc2cccnn12		23.5 nM	100
Cn1c(=O)n(-c2ccc(C(C)(C)C#N)cc2)c2c3cc(-c4cnc5ccccc5c4)ccc3ncc21		10 µM	97
COc1cc(Nc2cnc(C#N)c(O[C@H](C)CN(C)C)n2)ncc1-c1cnn(C)c1	radiometric	10 µM	80
Cc1nn(CC(F)(F)F)cc1Nc1nccc(NCCc2cnc[nH]2)n1	radiometric	1 µM	109
COc1cc(Cl)c(C(=O)N[C@@H](CN[C@H]2CC[C@@H](N)CC2)Cc2ccc(C#N)cc2)cc1-c1ccc(CN[C@H](C)c2ccc(C)cc2)o1		1 µM	148
O=C(Nc1cnn(-c2csc(C(=O)NC3COC3)c2)c1)Nc1ccccc1Cl		5 µM	96.3
CC(C)(C)c1nc2c(s1)c1nc(N)ncc1c1ccc(NS(=O)(=O)c3c(F)cccc3F)c(F)c12	radiometric	1 µM	90
Oc1cccc(-c2nc(N3CCOCC3)c3oc4ncccc4c3n2)c1		10 µM	91
O=C(NCCCNc1nc(Nc2cccc(NC(=O)N3CCCC3)c2)ncc1Br)C1CCC1	radiometric	1 µM	-6
Cc1cnc(NC2CCOCC2)nc1-n1cnc(C(=O)NC(CN)c2cc(F)cc(Cl)c2)c1 (stereo not shown)	radiometric	1 µM	43
c1cc(CN2CCOCC2)cc(Nc2ncc(C3CC3)c(NCCc3c[nH]cn3)n2)c1	radiometric	1 µM	1
CCN(CC)c1ccc(C2=NNC(=O)CC2C)cc1[N+](=O)[O-] (stereo not shown)		10 µM	102
O=C(Nc1cnn(-c2csc(C(=O)NC3COC3)c2)c1)Nc1c(F)cccc1Cl		5 µM	108
NS(=O)(=O)c1ccc(CNc2nc(Nc3cccc(CN4CCOCC4)c3)ncc2Br)cc1	radiometric	1 µM	66
CC(C)(C)c1nc(-c2cccc(NS(=O)(=O)c3c(F)cccc3F)c2F)c(-c2ccnc(N)n2)s1	radiometric	1 µM	90
NS(=O)(=O)c1ccc(CNc2nc(Nc3cccc(CN4CCOCC4)c3)ncc2C2CC2)cc1	radiometric	1 µM	100
CC(C)(O)[C@H]1CC[C@H](Nc2ccc3ncc(-c4cccc(C(F)(F)F)c4)n3n2)CC1		1 µM	102
